Active and inactive are the calls of the source. The rule behind the calls is not given here.
Experiments:
[1] = target: T1, Sterol regulatory element-binding protein 2 (Homo sapiens) (UniProt Q12772); experiment: Inhibition of SREBP2 maturation in human HepG2 cells at 50 uM after overnight incubation by immunoblot analysis; type: cell-based
T1 sequence (whole entry): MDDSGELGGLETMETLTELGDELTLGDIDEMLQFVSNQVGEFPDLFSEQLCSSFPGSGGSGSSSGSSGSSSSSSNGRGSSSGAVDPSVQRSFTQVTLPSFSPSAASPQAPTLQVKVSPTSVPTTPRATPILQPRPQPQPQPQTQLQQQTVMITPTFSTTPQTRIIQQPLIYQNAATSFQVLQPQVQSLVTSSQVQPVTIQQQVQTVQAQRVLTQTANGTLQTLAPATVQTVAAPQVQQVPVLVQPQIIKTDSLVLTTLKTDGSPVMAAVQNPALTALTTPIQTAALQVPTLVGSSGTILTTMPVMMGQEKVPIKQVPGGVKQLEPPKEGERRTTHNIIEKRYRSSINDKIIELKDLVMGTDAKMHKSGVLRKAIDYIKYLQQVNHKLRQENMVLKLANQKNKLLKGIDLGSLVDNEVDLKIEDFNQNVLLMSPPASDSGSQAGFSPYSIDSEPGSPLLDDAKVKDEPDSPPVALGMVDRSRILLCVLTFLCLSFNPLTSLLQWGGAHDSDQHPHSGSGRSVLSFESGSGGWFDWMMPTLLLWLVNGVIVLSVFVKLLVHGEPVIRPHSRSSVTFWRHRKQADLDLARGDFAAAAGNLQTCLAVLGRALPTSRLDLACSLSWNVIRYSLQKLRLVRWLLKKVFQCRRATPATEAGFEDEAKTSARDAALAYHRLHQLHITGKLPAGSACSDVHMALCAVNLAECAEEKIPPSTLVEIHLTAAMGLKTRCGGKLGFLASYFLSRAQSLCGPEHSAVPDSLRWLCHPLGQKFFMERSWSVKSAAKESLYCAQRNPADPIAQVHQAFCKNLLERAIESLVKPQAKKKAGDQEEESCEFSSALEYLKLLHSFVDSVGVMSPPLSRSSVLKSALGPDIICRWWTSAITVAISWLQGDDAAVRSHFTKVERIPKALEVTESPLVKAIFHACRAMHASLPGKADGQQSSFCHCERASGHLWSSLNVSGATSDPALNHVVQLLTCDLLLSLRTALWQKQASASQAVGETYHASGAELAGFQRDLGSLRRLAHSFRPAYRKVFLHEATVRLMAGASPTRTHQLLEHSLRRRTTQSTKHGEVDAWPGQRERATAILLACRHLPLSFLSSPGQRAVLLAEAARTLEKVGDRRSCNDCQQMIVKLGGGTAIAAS
In short: (§1)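 Human HepG2 cells were incubated with test agents, including 10 µM atorvastatin alone or combined with conjugate. The mature form of SREBP-2 protein was then assessed.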

[2] = AUClast in Sprague-Dawley rat at 30 mg/kg, po administered as single dose measured up to 6 hrs post dose by LC/MS/MS analysis; conditions: in vivo
[3] = target: T1, Sterol regulatory element-binding protein 2 (Homo sapiens); conditions: HepG2, 10 uM
in vivo = conditions: Sprague-Dawley, rat, po, 30 mg/kg
Plasma = experiment: Drug level in Sprague-Dawley rat plasma treated with N-(2-(4Z,7Z,10Z,13Z,16Z,19Z)-docosa-4,7,10,13,16,19-hexaenamidoethyl)-2-hydroxybenzamide at 300 mg/kg, po measured up to 24 hrs post dose; type: ADME, organism-based; conditions: in vivo
In short: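 Single oral dose of 300 mg/kg to Sprague Dawley rats. Plasma collected at 0, 0.5, 1, 2, 4, 8 and 24 hr. Analytes were the parent, the salicylate-linker and linker-DHA metabolites, salicylic acid and salicyluric acid; Cmax and AUClast derived.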

[4] = target: T1, Sterol regulatory element-binding protein 2 (Homo sapiens); experiment: Inhibition of SREBP2 in human HepG2 cells assessed as reduction of PCSK9 secretion at 50 uM after 16 hrs by ELISA; type: cell-based
In short: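 Human HepG2 cells were treated in culture. Secreted PCSK9 in the culture supernatant was quantified with a human-specific PCSK9 ELISA.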

[5] = Cmax in portal vein cannulated Sprague-Dawley rat at 30 mg/kg, po measured up to 140 mins; type: ADME, organism-based; parameters: dose 30 mg/kg, route oral; conditions: portal vein blood
In short: (§2)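 Sprague Dawley rats surgically fitted with indwelling jugular vein and portal vein cannulas; oral dosing, then serial blood draws from both portal and jugular veins at 10, 20, 40 min and 1, 2, 4, 6 hr post dose; plasma analysed for parent and metabolites by LC/MS/MS.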

[6] = Cmax in jugular vein cannulated Sprague-Dawley rat at 30 mg/kg, po measured up to 140 mins; type: ADME, organism-based; parameters: dose 30 mg/kg, route oral; conditions: jugular vein blood; in short: as §2
Rattus norvegicus [7] = experiment: Cmax in portal vein cannulated Sprague-Dawley rat assessed nicotinuric acid at 30 mg/kg, po measured up to 140 mins; type: ADME, organism-based; parameters: dose 30 mg/kg, route oral; conditions: in vivo; in short: as §2
Rattus norvegicus [8] = experiment: Cmax in jugular vein cannulated Sprague-Dawley rat assessed nicotinuric acid at 30 mg/kg, po measured up to 140 mins; type: ADME, organism-based; parameters: dose 30 mg/kg, route oral; conditions: in vivo; in short: as §2
Rattus norvegicus [9] = experiment: Cmax in portal vein cannulated Sprague-Dawley rat assessed as N-(2-(methylamino)ethyl)nicotinamide at 30 mg/kg, po measured up to 140 mins; type: ADME, organism-based; parameters: dose 30 mg/kg, route oral; conditions: in vivo, BLD = below limit of detection; in short: as §2
Rattus norvegicus [10] = experiment: Cmax in jugular vein cannulated Sprague-Dawley rat assessed as N-(2-(methylamino)ethyl)nicotinamide at 30 mg/kg, po measured up to 140 mins; type: ADME, organism-based; parameters: dose 30 mg/kg, route oral; conditions: in vivo, BLD = below limit of detection; in short: as §2
Liver = experiment: Drug uptake in Sprague-Dawley rat liver at 100 mg/kg, po qd for 3 days measured 4 hrs post last dose; type: ADME, organism-based; conditions: in vivo
In short: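 Sprague Dawley rats (n = 6) dosed 100 mg/kg once daily for 3 days; plasma and tissues collected four hours after the last dose and analysed for parent compound and metabolites.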

[11] = target: T2, Fatty-acid amide hydrolase 1 (Homo sapiens, UniProt O00519); experiment: Drug metabolism in human HepG2 cells assessed as FAAH-mediated compound hydrolysis by measuring level of deuterium-labelled EPA-d5 released at 50 uM by LC/MS-MS analysis; type: ADME, cell-based; conditions: hepg2, 50 µM, TDE = time-dependent effect
T2 sequence (O00519 whole entry): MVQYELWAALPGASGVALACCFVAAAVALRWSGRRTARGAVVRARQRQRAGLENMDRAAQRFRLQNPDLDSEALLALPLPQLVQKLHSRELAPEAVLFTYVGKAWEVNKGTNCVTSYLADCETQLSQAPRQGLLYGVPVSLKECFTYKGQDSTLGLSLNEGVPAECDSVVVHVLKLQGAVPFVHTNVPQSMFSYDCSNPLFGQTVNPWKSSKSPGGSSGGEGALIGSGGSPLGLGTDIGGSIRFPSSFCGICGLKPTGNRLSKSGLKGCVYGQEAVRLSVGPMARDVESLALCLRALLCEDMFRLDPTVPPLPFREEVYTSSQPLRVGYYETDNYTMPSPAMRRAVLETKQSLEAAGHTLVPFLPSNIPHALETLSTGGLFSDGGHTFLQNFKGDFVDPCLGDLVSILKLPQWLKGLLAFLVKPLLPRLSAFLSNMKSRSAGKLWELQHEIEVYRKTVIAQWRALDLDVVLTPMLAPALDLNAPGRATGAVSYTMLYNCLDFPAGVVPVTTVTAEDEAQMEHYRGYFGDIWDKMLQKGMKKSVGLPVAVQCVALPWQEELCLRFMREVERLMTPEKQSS

[12] = Drug uptake in lysosomes of human HuH7 cells at 25 uM after 30 mins by LysoTracker/DAPI staining-based confocal microscopy; type: ADME, cell-based, Lysosome; conditions: huh-7, 0.5 h
[13] = Drug uptake in endoplasmic reticulum of human HuH7 cells at 25 uM after 30 mins by LysoTracker/DAPI staining-based confocal microscopy; type: ADME, cell-based; conditions: huh-7, 0.5 h
In short: (§3)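 HuH-7 hepatocellular carcinoma cells were plated overnight in DMEM with 10% FBS. They were transduced for 48 h with BacMam CellLight ER-RFP or Late Endosomes-RFP organelle markers. Cells were then exposed for 30 min to fluorescent cis-parinaric acid conjugate in DMEM at 25 µM. They were fixed in 4% paraformaldehyde for 2 min at 37 °C, washed with PBS, mounted with anti-fade DAPI and imaged by confocal microscopy at 63X.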

[14] = Drug uptake in endoplasmic reticulum of CellLight ER-RFP/BacMam 2-treated human HuH7 cells at 25 uM after 30 mins by DAPI staining-based confocal microscopy; type: ADME, cell-based; conditions: huh-7, 0.5 h
In short: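 HuH-7 cells were plated overnight in 10% FBS DMEM and transduced with CellLight ER-RFP BacMam 2.0 for 48 h. They were then exposed to fluorescent conjugate at 25 µM in DMEM for 30 min, fixed in 4% paraformaldehyde for 2 min at 37 °C and washed with PBS. Imaging was by confocal microscopy with a 63X lens.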

Mus musculus [15] = organism: Mus musculus; conditions: 3.2 mM
Rattus norvegicus [16] = experiment: Cmax in portal vein cannulated Sprague-Dawley rat assessed as (S)-N-(pyrrolidin-3-yl)nicotinamide at 30 mg/kg, po measured up to 140 mins; type: ADME, organism-based; parameters: dose 30 mg/kg, route oral; conditions: in vivo; in short: as §2
Rattus norvegicus [17] = experiment: Cmax in jugular vein cannulated Sprague-Dawley rat assessed as (S)-N-(pyrrolidin-3-yl)nicotinamide at 30 mg/kg, po measured up to 140 mins; type: ADME, organism-based; parameters: dose 30 mg/kg, route oral; conditions: in vivo; in short: as §2
Mus musculus [18] = organism: Mus musculus; experiment: Inhibition of NFkappaB in mouse RAW 264.7 cells at 78.7 uM preincubated for 2 hrs followed by LPS addition for 3 hrs by luciferase reporter gene assay relative to control; type: cell-based
[19] = target: T1, Sterol regulatory element-binding protein 2 (Homo sapiens); experiment: Induction of SREBP2 maturation in human HepG2 cells at 10 uM after overnight incubation by immunoblot analysis; type: cell-based; in short: as §1
[20] = Drug uptake in endoplasmic reticulum of CellLight ER-RFP-treated human HuH7 cells at 25 uM after 30 mins by DAPI staining-based confocal microscopy in presence of endocytosis inhibitor dynasore; type: ADME, cell-based; conditions: huh-7, 0.5 h
In short: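 HuH-7 cells were transduced with CellLight ER-RFP BacMam 2.0 for 48 h and pretreated with 80 µM dynasore. They were then exposed to compound for 30 min, fixed in 4% formaldehyde for 2 min at 37 °C and mounted with anti-fade DAPI. Imaging was by confocal microscopy with a 63X lens.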

[21] = Drug uptake in lysosomes of CellLight ER-RFP/BacMam 2-treated human HuH7 cells at 25 uM after 30 mins by DAPI staining-based confocal microscopy; type: ADME, cell-based, Lysosome; conditions: huh-7, 0.5 h; in short: as §3

## O=C(O)c1cccnc1 [NIACIN]
[1]
  inhibition: inactive
[2]
  AUC(0-t) at 6 h: 6980 ng·h/mL
[3]
  inhibition: inactive
In vivo
  Cmax at 6 h: 7470 ng/mL

## NCCNC(=O)c1ccccc1O
Plasma
  Drug metabolism: metabolite_detected

## CC/C=C\C/C=C\C/C=C\C/C=C\C/C=C\CCCC(=O)O
[4]
  inhibition: inactive
[1]
  inhibition: inactive

## CC/C=C\C/C=C\C/C=C\C/C=C\C/C=C\CCCC(=O)N(C)CCNC(=O)c1cccnc1
[5]
  Cmax: 5060 ng/mL
[6]
  Cmax: 400 ng/mL
Rattus norvegicus [7]
  Cmax: 11 ng/mL
Rattus norvegicus [8]
  Cmax: 28 ng/mL
Rattus norvegicus [9]
  Cmax: BLD
Rattus norvegicus [10]
  Cmax: BLD
Liver
  Drug uptake: Active

## [2H]C([2H])([2H])C([2H])([2H])/C=C\C/C=C\C/C=C\C/C=C\C/C=C\CCCC(=O)NCCNC(=O)c1cccnc1
[11]
  Drug metabolism: tde

## CC\C=C/C=C/C=C/C=C\CCCCCCCC(=O)O
[12]
  Drug uptake: Not Active
[13]
  Drug uptake: Not Active

## CC\C=C/C=C/C=C/C=C\CCCCCCCC(=O)NCCNC(=O)c1ccccc1O
[14]
  Drug uptake: Active

## O=C(O)c1ccccc1O [SALICYLIC ACID]
Plasma
  Drug metabolism: metabolite_detected
Mus musculus [15]
  inhibition: Active

## CC/C=C\C/C=C\C/C=C\C/C=C\C/C=C\CCCC(=O)N1CCC(NC(=O)c2cccnc2)C1 (single isomer, unassigned)
[5]
  Cmax: 5320 ng/mL
[6]
  Cmax: 564 ng/mL
Rattus norvegicus [7]
  Cmax: 13 ng/mL
Rattus norvegicus [8]
  Cmax: 11 ng/mL
Rattus norvegicus [16]
  Cmax: 73 ng/mL
Rattus norvegicus [17]
  Cmax: 35 ng/mL

## CC/C=C\C/C=C\C/C=C\C/C=C\C/C=C\C/C=C\CCC(=O)O
Mus musculus [18]
  inhibition: Active

## O=C(O)CNC(=O)c1ccccc1O [SALICYLURIC ACID]
Plasma
  Drug metabolism: metabolite_detected

## CC(C)c1c(C(=O)Nc2ccccc2)c(-c2ccccc2)c(-c2ccc(F)cc2)n1CC[C@@H](O)C[C@@H](O)CC(=O)O
[19]
  Activity: Active

## CC\C=C/C=C/C=C/C=C\CCCCCCCC(=O)NCCNC(=O)c1cccnc1
[20]
  Drug uptake: Not Active
[21]
  Drug uptake: Not Active
[14]
  Drug uptake: Active

Reference: ChEMBL document CHEMBL3785029, “Synthesis and Characterization of Fatty Acid Conjugates of Niacin and Salicylic Acid” (J Med Chem, 2016)
